Reference: the EternaBench riboswitch data

Test system: MS2 coat protein
Assay: apparent Kd, MS2 coat protein; higher = weaker binding; RNA-MaP array; FMN 200 µM where present
Procedure, shortened: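 Green signal was scaled to red-channel RNA signal and control-cluster median Fmax, and the apparent Kd was taken as the median of filtered per-cluster binding-curve fits. The binding series used SNAP-549-labelled MS2 coat protein from 0.7 or 1.5 nM, doubling to 3 µM, on designs transcribed by stalled E. coli RNA polymerase on Illumina sequencing-chip clusters. Each series ran without and then with constant ligand in 100 mM Tris-HCl pH 7.5, 80 mM KCl, 4 mM MgCl2, BSA, DTT, yeast tRNA and Tween-20.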

[1] = designed as: OFF switch for flavin mononucleotide, no ligand
[2] = ligand present: flavin mononucleotide, designed as: OFF switch for flavin mononucleotide
[3] = designed as: ON switch for flavin mononucleotide, no ligand
[4] = ligand present: flavin mononucleotide, designed as: ON switch for flavin mononucleotide

Sequence | apparent Kd [1] [nM] | apparent Kd [2] [nM] | apparent Kd [3] [nM] | apparent Kd [4] [nM]
ACAUUGUUACAGGAUAUCGUUGGUUUUAUCCUGCGAGAAGGGUAUACAUGAGGAUCACCCAUGUUAUCCUCAUU | 18.7 | 21.8 |  | 
GCUAAGAAAGGAUAUACACCGGUGAGCCGCUGAUUUCAGCAACAUGAGGAUCACCCAUGUAGAAGGUUUAUGGG | 367 | 110 |  | 
AGUAACAUGCUCAACAUGAGGAUCACCCAUGUACUCUCUUGUAAGGAUAUACAAUCGUAUUGAUAGUAGAAGGUACCAAUUAAG |  |  | 52.7 | 51.9
CCUCUACAUGAGGAUCACCCAUGUGAGGAUAUCUCGGAGCAGCCUAUUAAGGCGCUCCAGAGAAGGCACGUGUA | 19.3 | 28.3 |  | 
UGUCGGAGCAGAGGAUAUUACAUGAGGAUCACCCAUGUAUGAACCAAUAGCUGGAAACAGCAAUGUGAGAAGGCUGCUCCGACA | 5.47 | 52.3 |  | 
AGUUACAUACUCAACAUGAGGAUCACCCAUGUACUCUCUUGUAAGGAUAUACAUUCGUAUUGAAAGUAGAAGGUACUAAUUAUG |  |  | 89.1 | 77.3
GUAUGGAUUACAGGAUAUGUUAGUUUUAAGUGUAUUGGUUAUUACUUAAUUACAGAAGGGUAUUACAUGAGGAUCACCCAUGUA |  |  | 16 | 11.5
AUGAGGUUAGGAUAUACAUGAGGAUCACCCAUGUUGAAAGGUUAGGUAGGCGGAGCUGGUAGAAGGAACGGAGC | 39.7 | 31.8 |  | 
GUUAGACAUGAGGAUCACCCAUGUGAGGAUAUGAUGCGAUCGUGAUGAAAUGAUCGCAUCAGAAGGCACAUAUG | 153 | 423 |  | 
UUGAGGUGCAAGAAGGAUCACAUGAGGAUCACCCAUGUGAUAUAAAGUCUCGAGAUUUUAUAUCGAUAGGAUAUUGCACCGAAC |  |  | 19.9 | 13.8
UAGAAGUCAGGAUAUCCUGCUCGUCACUUGCGUGAUGAGUAGGAGAAGGGACAUGAGGAUCACCCAUGUAAAGG | 188 | 258 |  | 
UUCGCACAUGAGGAUCACCCAUGUCAGGAUAUUGUGGUGGGAACAACUGGGAAACGCACGAGAAGGGACACACA | 36.2 | 32.2 |  | 
CAGCCCUGAGGAUAUCCCUCCUUGUACAUGAGGAUCACCCAUGUUCUCCUCUGGGCUUUGGGAGAAGGCAGGUCUC | 26.8 | 26.4 |  | 
CAGUACAGAGGAUAUACAUGAGGAUCACCCAUGUGUUUCAGCUAGGAGACUAGCGAAAGUAGAAGGCUGUACUG | 9.57 | 25.1 |  | 
GGGUACAUCGGAGGAUAUCAUGUAGAUACAUGAGGAUCACCCAUGUCGUACGAGAGUACGGAGAUUGAGAAGGCCGAUGUACCG |  |  | 31 | 14.7
AACAUGUCAGGAUAUGACUAAGGUGCUCGGUUGAGCCCUUAUCAGAAGGGACAUGAGGAUCACCCAUGUUCCGA | 17.8 | 21.1 |  | 
AUCGUGCAGCUUUGCUGUACGAGUACAUGAGGAUCACCCAUGUAGGAUAUGGUACGCUUUGCGUGCUAGAAGGAUAUGCGAUUG | 43.8 | 46.1 |  | 
GCGAAUUAGUGAGGAUAUACAUAAUUUAUAACUGUAGAAGGCACAAUCCUCAAGACAUGAGGAUCACCCAUGUGGUAUUACGCU | 151 | 911 |  | 
GACUUUUCUGAGGAUAUUGCAUCACCCGAUCUAUAAGAAGGCAGAACAUGAGGAUCACCCAUGUGGGUUUCUAG | 24.7 | 33.6 |  | 

Sequence | apparent Kd [1] [nM] | apparent Kd [2] [nM] | apparent Kd [3] [nM] | apparent Kd [4] [nM]
AGCUGUGGCCGAGGAUAUCUAUCUCCAAUAACCGAAAUAUAAUCGGACAUGAGGAUCACCCAUGUAGAGAAGGCGGUCUCAGCA | 20.7 | 36 |  | 
CCUGACGCAUCAGGAUAUGCUUACAUCCAUGUUGCAGAAGGGAUGCGUUCUGAAAACAUGAGGAUCACCCAUGUAAGCGGCCAA |  |  | 82 | 52.2
AUCAGCUCGUCAGGAUAUACGUCACUGCGUCAGCAGUGUGGUGAGAUCACAUGAGGAUCACCCAUGUAGAAGGGACGAGCUGAU | 376 | 300 |  | 
CCGGAAAUAGAGGAUAUCGUAUCGGAUACGAUACGAGAAGGCUGUACAUGAGGAUCACCCAUGUGUCCUACCGG | 11.2 | 21.6 |  | 
AAGAAGUGAGGAUAUGCUGCUCGUCACUUGCGUGAUGAGUAGCAGAAGGCACAUGAGGAUCACCCAUGUGGAAG | 33.9 | 47.8 |  | 
UUUUGAAAGUGAGGAUAUGACAUGAGGAUCACCCAUGUAAAGGGAGUUGAAUAUAUAGAAAGAUAUCAGAAGGCACAAAUGUUU | 178 | 497 |  | 
UGUCGGAGCAGAGGAUAUACAUGAGGAUCACCCAUGUAAAUGAAAGAUAGCUCGAAACGAGCAAAGUAGAAGGCUGCUCCGACA | 14.9 | 24.7 |  | 
GCGUUAAAGAUCCAUUUUUACAACAUGAGGAUCACCCAUGUGCAGGAUAUCGAAUGUUUUAUAUUCGAGAAGGGCAAUUUCCGC | 70.3 | 99.3 |  | 
GGUACUCAAAGAGUACCAAUACGAACAUGAGGAUCACCCAUGUAGGAUAUAAAACCGCCGGAGUAUUAGAAGGACAUGUGCCUA | 11.5 | 10.5 |  | 
GUUUAGUGAGGAUAUGUGGCGUAGAUCGAGCGCGGUCGGCUACAGAAGGCACAUGAGGAUCACCCAUGUUUCUC | 59.5 | 372 |  | 
CGAUGUUAUGUCAGGAUAUGCAUUGCGAAAGCGAUGCAGAAGGGACAUGAGGAUCACCCAUGUCCUAACCAUCG | 12.3 | 18.8 |  | 
GCCCAACAUGAGGAUCACCCAUGUAAGGAUAUUGGAUGUGUGUGGAAACAUAUAUAAACGAGAAGGUACAGGGC | 38.4 | 28.9 |  | 
UUUAAUCGAAACAUGAGGAUCACCCAUGUGUUGUAAUUAACAUAGGAUAUUUGUAUACUUUUGUAAGAGAAGGAUGAUAAUACU |  |  | 22.4 | 15.8
AUCACCUCGUCAGGAUAUACGUCACUGCGUCAGCAGUGUGGUAAGAUCACAUGAGGAUCACCCAUGUAGAAGGGACGAGCUGAU | 14.7 | 268 |  | 
GCAAUCGCAUGAGGAUAUGCUGGAGUUUAGACAGCAGAAGGCAUGUCAUAAGACAUGAGGAUCACCCAUGUAGUUACAAUGGCA |  |  | 41 | 11.9
GUACCUUAUGAGAAGGCGGUCAUGAAACAUGAUCGAGGAUAUCAUGUAAACAUGAGGAUCACCCAUGUAUGGGUAUUAUGGUAG |  |  | 70.2 | 13.8
UGGGCCCGAACAGGAUAUGUAACCAGUCCCUCACAUGAGGAUCACCCAUGUCCAAGGGCUCGAAGGCAGAAGGGUUAAGGCUGU |  |  | 740 | 138
UACUGACAUGAGGAUCACCCAUGUGAGGAUAUUCUCCUGCUAAAUUAAUGGUGGGUGUGAAGAAGGCACAAGGA | 37.3 | 120 |  | 
CUAUUACGAGGAUAUCGUCAGAGUCACAUGAGGAUCACCCAUGUAUCCCACGGACCGGAAUGAGAAGGCGUUCAUG | 288 | 769 |  | 

Sequence | apparent Kd [1] [nM] | apparent Kd [2] [nM] | apparent Kd [3] [nM] | apparent Kd [4] [nM]
AUCAGCACGUCAGGAUAUACGUCACUGCGUCAGCAGUGUGGUAAGAUCACAUGAGGAUCACCCAUGUAGAAGGGACGAGCUGAU | 14.1 | 317 |  | 
AGGAGACAUGAGGAUCACCCAUGUGCACGUGGAGGAGGAUAUGCUAGUAGAAGAUAGAAUGCAGAAGGCCUAAGAA |  |  | 72.9 | 84.8
GCAUGAUACUAGGAUAUCAGCAUACUUCAAUGUUGAGAAGGAGUAACAUGAGGAUCACCCAUGUAUCCAACAUG | 59.4 | 166 |  | 
AUGAGCUCGUCAGGAUAUACGUCACUGCGUCAGCAGUGUGGUAAGAUCACAUGAGGAUCACCCAUGUAGAAGGGACGAGCUGAU | 14.6 | 307 |  | 
AAGAAGUCAGGAUAUGCAUGGCGGGACUUGCGUCGUGGCGUGCAGAAGGGACAUGAGGAUCACCCAUGUAAAGG | 151 | 180 |  | 
UAAUAGUAUGUUAGGAUAUGCUGGUCCUUGGAUCAGCAGAAGGAACAUGAGGAUCACCCAUGUAGACUAUUUUA | 15.5 | 30 |  | 
UUUAUAUGAGGAUAUCCGAGGAGCCACAUGAGGAUCACCCAUGUCGUCUUUUGUGAUAGUGGAGAAGGUGUGUCAG | 27.7 | 31.6 |  | 
CUGGGCGGAGGAUAUACAGGUUGGGCAUAAGUUCGGCUGGGACAUGAGGAUCACCCAUGUAGAAGGUUGUUUAG | 25.3 | 23.1 |  | 
GCCAACGCAUGAGGAUAUGCUCCCGUUUCGGGAGCAGAAGGCAUGUCAUAAGACAUGAGGAUCACCCAUGUAGUUAACAUGGCA |  |  | 572 | 31.2
AAGUCAGCAGGAUAUGCGAUGGUGGGCUAGGUAGCUUGCCCACAUGAGGAUCACCCAUGUAGAAGGGCUGGCUA | 72 | 48.7 |  | 
AAAUCUUACGAAGGAUAUACAAACAUGAGGAUCACCCAUGUGUGUUUCGUGUAACUGAAAUUCGGGUAGAAGGUCGUAGACAUA | 24.3 | 15 |  | 
CGCCACUUAACAGCGGCGCGGUCGAGAAGGGUACAUGAGGAUCACCCAUGUCACGUUCCUCCUGUACAGGAUAUCGUACGGGUA | 65.6 | 117 |  | 
UUAAAUCGAAACAUGAGGAUCACCCAUGUGUUGUAAUUAACAUAGGAUAUGUAUAUACUUUUUAAAUAGAAGGAUGAUAAUACU |  |  | 16.1 | 11.6
AGCGUACAUGUUAGGAUAUGCUGUAGGAAUACUCAGCAGAAGGAACAUGAGGAUCACCCAUGUUUGUCCGUUCU | 14.5 | 23.9 |  | 
UAUAUAUAGUAAGGAUAUGUAUUAAUUUUGUAAACAGAAGGUACUGACAUGAGGAUCACCCAUGUUUUAGUGUGGGCAUGUAGA | 130 | 208 |  | 
UAAUCUCAGAUAGGAUAUAUAGGAUAACUUAAGACCUAACAUGAGGAUCACCCAUGUGAUUAUUCGUAGAAGGAUCAUUGAACU |  |  | 254 | 251
CGAUAGGACAGAGGAUAUACACAUGAGGAUCACCCAUGUGAUUACAACGCGUAAGCUCCAAACAUGUAGAAGGCUGUCCUAUCG | 17.6 | 20.6 |  | 
GGUGGACAUGAGGAUCACCCAUGUGAGGAUAUCGGCCGGUUCGUGGUGGCUGGCCUCUCGAGAAGGCGCAUAGU | 58.1 | 71.9 |  | 
